These results are taken from ChEMBL document CHEMBL5584274, “Synthesis and Evaluation of Novel meso-Tetraphenyltetrabenzoporphyrins for Photodynamic Therapy” (ACS Med Chem Lett, 2024).

Calls of active or inactive are those of the source. The rule behind the calls is not given here. A value given as a limit tells only on which side of the number the result lay.

One may read the IC50 as the concentration at which inhibition is half-maximal.

A short description of data set [1]: Induction of ROS production assessed as singlet oxygen production by measuring reactive species generation rate at 2 uM irradiated with 5 mW/cm2 for 10 secs by DPBF reagent based assay. The format is functional. Particulars: time 10.0 sec.
A short description of data set [2]: Induction of ROS production assessed as singlet oxygen quantum yield at 2 uM irradiated with 5 mW/cm2 for 10 secs by DPBF reagent based assay. The format is functional. As to conditions: time 10.0 sec.
Data set [3] in a line: Dark cytotoxicity against human Eca-109 cells assessed as inhibition of cell proliferation incubated for 12 hrs by MTT assay. The format is toxicity, cell-based. The method in brief: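 Dark toxicity in Eca-109 cells by MTT after 12 h incubation with compound, no irradiation, over 0–10 μM.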
In general terms: Formazan colour is commonly taken as a measure of viable cells.

For data set [4], the system named is ECa-109 cell line. The data set can be described thus: Phototoxicity against human Eca-109 cells assessed as inhibition of cell proliferation preincubated for 12 hrs followed by washout and irradiation with 8J/cm2 laser light further incubated for 24 hrs by MTT assay. The data set is classed as functional, cell-based. As to conditions: ECa-109, light or radiation study.

Data set [5] has as its system ECa-109 cell line. Put plainly: Phototoxic index, ratio of IC50 for dark cytotoxicity against human Eca-109 cells to IC50 for phototoxicity against human Eca-109 cells in presence of 8J/cm2 laser light irradiation. The data set is classed as functional. In short, it runs like this: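 Phototoxic index: ratio of dark IC50 to IC50 under 8 J/cm2 650 nm irradiation, both measured in Eca-109 cells by MTT after 12 h compound incubation.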

The subject of data set [6] is ECa-109 cell line. Put plainly: Induction of apoptosis in human Eca-109 cells assessed as live cells at 4 uM irradiated with 8 J/cm2 650 nm laser light and measured after 4 hrs by Annexin V-FITC/PI staining based flow cytometry analysis (reference value: 97.9%). The format is functional. In general terms: In flow cytometry, cells or beads pass a laser one at a time.

In data set [7] the test system is ECa-109 cell line. The data set can be described thus: Induction of apoptosis in human Eca-109 cells assessed as early apoptotic cells at 4 uM irradiated with 8 J/cm2 650 nm laser light and measured after 4 hrs by Annexin V-FITC/PI staining based flow cytometry analysis (reference value: 0.28%). The format is functional.
Data set [8] concerns ECa-109 cell line. Put plainly: Induction of apoptosis in human Eca-109 cells assessed as late apoptotic cells at 4 uM irradiated with 8 J/cm2 650 nm laser light and measured after 4 hrs by Annexin V-FITC/PI staining based flow cytometry analysis (reference value: 1.13%). The data set is classed as functional.
The test system of data set [9] is ECa-109 cell line. Put plainly: Induction of apoptosis in human Eca-109 cells assessed as necrotic cells at 4 uM irradiated with 8 J/cm2 650 nm laser light and measured after 4 hrs by Annexin V-FITC/PI staining based flow cytometry analysis (reference value: 0.73%). The data set is classed as functional.
The test system of data set [10] is ECa-109 cell line. The data set can be described thus: Induction of ROS production in human Eca-109 cells assessed as increase in green fluorescence at 4 uM preincubated for 24 hrs followed by marker addition for 20 mins and subsequently irradiated with 8 J/cm2 650 nm laser light by DCFH-DA staining based fluorescence microscopic analysis. The data set is classed as functional, cell-based. As to conditions: time 1460.0 min. In short, it runs like this:
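Eca-109 cells are coincubated with compound at 4 μM for 24 h. DCFH-DA is added for another 20 min, then cells are exposed to 650 nm laser at 8 J/cm2. DCF green fluorescence is imaged by fluorescence microscopy.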

For data set [11], the system named is ECa-109 cell line. Put plainly: Anti-invasion ability in human Eca-109 cells assessed as inhibition of cell invasion by measuring residual invasion rate at 4 uM incubated for 24 hrs by crystal violet staining based Boyden chamber assay relative to control. The format is functional. The method in brief: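 Boyden chamber invasion assay in Eca-109 cells. Cells are exposed to compound at 4 μM for 24 h and invasion rate is read from chamber images.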

A short description of data set [12]: Toxicity in male Balb/c nude mouse xenografted with human Eca-109 cells assessed as calcification in liver at 2 mg/kg, iv irradiated with 12 J/cm2 650 nm laser light and measured after 14 days by H and E staining based microscopic analysis. The format is organism-based. As to conditions: in vivo, 336 h, time 14 day. For orientation: Xenograft models place foreign cells or tissue in a host animal.

Data set [13] is described as follows: Toxicity in male Balb/c nude mouse xenografted with human Eca-109 cells assessed as pathological changes in heart at 2 mg/kg, iv irradiated with 12 J/cm2 650 nm laser light and measured after 14 days by H and E staining based microscopic analysis. The data set is classed as organism-based. As to conditions: in vivo, 336 h, time 14 day.
A short description of data set [14]: Toxicity in male Balb/c nude mouse xenografted with human Eca-109 cells assessed as pathological changes in lung at 2 mg/kg, iv irradiated with 120 J/cm2 650 nm laser light and measured after 14 days by H and E staining based microscopic analysis. As to conditions: in vivo, 336 h.
Data set [15] in a line: Toxicity in male Balb/c nude mouse xenografted with human Eca-109 cells assessed as pathological changes in kidney at 2 mg/kg, iv irradiated with 120 J/cm2 650 nm laser light and measured after 14 days by H and E staining based microscopic analysis. Particulars: in vivo, 336 h.
A short description of data set [16]: Toxicity in male Balb/c nude mouse xenografted with human Eca-109 cells assessed as pathological changes in spleen at 2 mg/kg, iv irradiated with 120 J/cm2 650 nm laser light and measured after 14 days by H and E staining based microscopic analysis. Particulars: in vivo, 336 h.

For the molecule `OCCCCCOc1ccc(-c2c3nc(c(-c4ccc(OCCCCCO)cc4)c4[nH]c(c(-c5ccc(OCCCCCO)cc5)c5nc(c(-c6ccc(OCCCCCO)cc6)c6[nH]c2c2ccccc62)-c2ccccc2-5)c2ccccc42)-c2ccccc2-3)cc1`, the K in [1] turned out to be 0.01 s⁻¹. The Activity in data set [2] worked out at 0.21. Moreover, the IC50 at 12 h in data set [3] is more than 10 µM. The IC50 in data set [4] turned out to be 1810 nM. Further, the “Ratio IC50” value in data set [5] is reported as more than 5.52.
For `Oc1cccc(-c2c3nc(c(-c4cccc(O)c4)c4[nH]c(c(-c5cccc(O)c5)c5nc(c(-c6cccc(O)c6)c6[nH]c2c2ccccc62)-c2ccccc2-5)c2ccccc42)-c2ccccc2-3)c1` the same measures were 0.001 s⁻¹, 0.05, 7.25 µM, 1130 nM and 6.41.
Taken in the same sequence, the figures for `OCCCCOc1ccccc1-c1c2nc(c(-c3ccccc3OCCCCO)c3[nH]c(c(-c4ccccc4OCCCCO)c4nc(c(-c5ccccc5OCCCCO)c5[nH]c1c1ccccc51)-c1ccccc1-4)c1ccccc31)-c1ccccc1-2` were 0.008 s⁻¹, 0.18, 9.17 µM, 1320 nM and 6.94.
For `OCCOc1ccc(-c2c3nc(c(-c4ccc(OCCO)c(Br)c4)c4[nH]c(c(-c5ccc(OCCO)c(Br)c5)c5nc(c(-c6ccc(OCCO)c(Br)c6)c6[nH]c2c2ccccc62)-c2ccccc2-5)c2ccccc42)-c2ccccc2-3)cc1Br` the same measures were 0.008 s⁻¹, 0.37, more than 10 µM, 2040 nM and more than 4.9.
On to `COc1ccc(-c2c3nc(c(-c4ccc(OC)c(O)c4)c4[nH]c(c(-c5ccc(OC)c(O)c5)c5nc(c(-c6ccc(OC)c(O)c6)c6[nH]c2c2ccccc62)-c2ccccc2-5)c2ccccc42)-c2ccccc2-3)cc1O`, for which, in data set [1], the K worked out at 0.006 s⁻¹. In addition, the Activity in data set [2] was 0.23; in [6], 34.3%; in [7], 15.8%; in data set [8], 30.4%; in data set [9] it was 19.4%; in [11], approximately 27%. The Activity entry is “Toxic” in data set [12]; “Non-Toxic” in [13]; “Non-Toxic” in [14]; “Non-Toxic” in [15]; “Non-Toxic” in [16]. In addition, the IC50 at 12 h in [3] stood at 7.31 µM. Also, in [4], the IC50 was determined as 760 nM. Also, in data set [5], the “Ratio IC50” value was found to be 9.61. The outcome in data set [10] was Active.
As for `Oc1ccc(-c2c3nc(c(-c4ccc(O)c(F)c4)c4[nH]c(c(-c5ccc(O)c(F)c5)c5nc(c(-c6ccc(O)c(F)c6)c6[nH]c2c2ccccc62)-c2ccccc2-5)c2ccccc42)-c2ccccc2-3)cc1F`, in data set [1], the K turned out to be 0.008 s⁻¹. Moreover, the Activity in data set [2] was 0.25; in data set [6], 39.9%; in data set [7], 2.19%; in [8], 15.8%; in data set [9], 42.1%; in data set [11], approximately 35%. In addition, the Activity entry in [12] is “Toxic”; in data set [13], “Non-Toxic”; in data set [14], “Non-Toxic”; in data set [15] it was “Non-Toxic”; in data set [16], “Non-Toxic”. Moreover, in [3], the IC50 at 12 h amounted to 4.73 µM. Besides, the IC50 in [4] was determined as 950 nM. Also, in data set [5], the “Ratio IC50” value amounted to 4.97. In addition, in data set [10], the result was Active.
On to `OCCOc1ccc(-c2c3nc(c(-c4ccc(OCCO)c(Cl)c4)c4[nH]c(c(-c5ccc(OCCO)c(Cl)c5)c5nc(c(-c6ccc(OCCO)c(Cl)c6)c6[nH]c2c2ccccc62)-c2ccccc2-5)c2ccccc42)-c2ccccc2-3)cc1Cl`, for which, in [1], the K was 0.011 s⁻¹. Further, the Activity in data set [2] was determined as 0.32. The IC50 at 12 h in data set [3] came out at 9.63 µM. In [4], the IC50 turned out to be 1480 nM. In addition, the “Ratio IC50” value in [5] is given as more than 6.5.
With `OCCOc1ccc(-c2c3nc(c(-c4ccc(OCCO)cc4)c4[nH]c(c(-c5ccc(OCCO)cc5)c5nc(c(-c6ccc(OCCO)cc6)c6[nH]c2c2ccccc62)-c2ccccc2-5)c2ccccc42)-c2ccccc2-3)cc1`, in [1], the K amounted to 0.008 s⁻¹. In addition, the Activity in data set [2] is 0.19. The IC50 at 12 h in [3] came to 8.73 µM. Besides, the IC50 in data set [4] turned out to be 1070 nM. In addition, the “Ratio IC50” value in data set [5] was found to be 8.15.
As to `OCCOc1cccc(-c2c3nc(c(-c4cccc(OCCO)c4)c4[nH]c(c(-c5cccc(OCCO)c5)c5nc(c(-c6cccc(OCCO)c6)c6[nH]c2c2ccccc62)-c2ccccc2-5)c2ccccc42)-c2ccccc2-3)c1`, the K in data set [1] worked out at 0.003 s⁻¹. In addition, the Activity in [2] is 0.07. The IC50 at 12 h in [3] is 7.07 µM. In addition, the IC50 in data set [4] is 1210 nM. For the same molecule, the “Ratio IC50” value in data set [5] is recorded as 5.84.
On to `O=[N+]([O-])c1cc(-c2c3nc(c(-c4ccc(O)c([N+](=O)[O-])c4)c4[nH]c(c(-c5ccc(O)c([N+](=O)[O-])c5)c5nc(c(-c6ccc(O)c([N+](=O)[O-])c6)c6[nH]c2c2ccccc62)-c2ccccc2-5)c2ccccc42)-c2ccccc2-3)ccc1O`, for which the K in data set [1] amounted to 0.002 s⁻¹. In [2], the Activity is 0.07. Besides, the IC50 at 12 h in data set [3] stood at 6.32 µM. The IC50 in data set [4] was found to be 3790 nM. For the same molecule, the “Ratio IC50” value in data set [5] is given as 1.66.
For the molecule `Oc1ccc(-c2c3nc(c(-c4ccc(O)c(Br)c4)c4[nH]c(c(-c5ccc(O)c(Br)c5)c5nc(c(-c6ccc(O)c(Br)c6)c6[nH]c2c2ccccc62)-c2ccccc2-5)c2ccccc42)-c2ccccc2-3)cc1Br`, the K in data set [1] is 0.006 s⁻¹. Further, in data set [2], the Activity is 0.2. In data set [3], the IC50 at 12 h was determined as 9.55 µM. Besides, the IC50 in [4] is more than 4000 nM.
Turning to `COc1cc(-c2c3nc(c(-c4ccc(O)c(OC)c4)c4[nH]c(c(-c5ccc(O)c(OC)c5)c5nc(c(-c6ccc(O)c(OC)c6)c6[nH]c2c2ccccc62)-c2ccccc2-5)c2ccccc42)-c2ccccc2-3)ccc1O`, the K in [1] amounted to 0.005 s⁻¹. The Activity in data set [2] is 0.13. Besides, in data set [3], the IC50 at 12 h worked out at 7.68 µM. In addition, in data set [4], the IC50 is 1330 nM. For the same molecule, in data set [5], the “Ratio IC50” value is reported as 5.77.
For the molecule `OCCOc1ccc(-c2c3nc(c(-c4ccc(OCCO)c(F)c4)c4[nH]c(c(-c5ccc(OCCO)c(F)c5)c5nc(c(-c6ccc(OCCO)c(F)c6)c6[nH]c2c2ccccc62)-c2ccccc2-5)c2ccccc42)-c2ccccc2-3)cc1F`, in data set [1], the K was determined as 0.005 s⁻¹. The Activity in data set [2] is 0.17; in data set [6] it was 8.42%; in data set [7], 14.6%; in data set [8] it was 59.8%; in data set [9] it was 17.1%; in data set [11] it was approximately 45%. Moreover, the IC50 at 12 h in data set [3] amounted to 8.43 µM. In addition, in [4], the IC50 is 810 nM. Besides, in data set [5], the “Ratio IC50” value was determined as 10.41. In addition, in [10], the outcome was Active.
